Calls of active or inactive are those of the source. No cut-off for these calls is given here.
Experiments:
[1] = target: T1, von Hippel-Lindau disease tumor suppressor/Serine/threonine-protein kinase TBK1 (Homo sapiens, UniProt Q9UHD2+P40337); assay: Induction of VHL-mediated TBK1 degradation in human Panc02.13 cells at 1 uM after 16 hrs by Western blot method; format: cell-based
How it was run: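 Panc02.13 cells grown in RPMI-1640 with 15% FBS and 10 units/mL human recombinant insulin; compound exposure 16 h, with TLR3 agonist Poly I:C added for the final 3 h. Cells lysed in RIPA buffer with protease and phosphatase inhibitors, lysates clarified at 16,000g for 10 min, resolved by SDS-PAGE and immunoblotted for TBK1, with GAPDH as loading control.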
Target sequence in this assay (P40337 whole entry, looked up, one chain of several): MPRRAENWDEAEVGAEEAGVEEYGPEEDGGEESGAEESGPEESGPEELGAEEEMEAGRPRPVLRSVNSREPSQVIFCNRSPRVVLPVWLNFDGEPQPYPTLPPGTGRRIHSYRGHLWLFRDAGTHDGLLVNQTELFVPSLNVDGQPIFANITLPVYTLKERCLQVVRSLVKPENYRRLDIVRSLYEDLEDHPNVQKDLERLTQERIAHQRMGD

[2] = target: T1, von Hippel-Lindau disease tumor suppressor/Serine/threonine-protein kinase TBK1; assay: Induction of VHL-mediated TBK1 degradation in human Panc02.13 cells after 16 hrs by Western blot method; format: cell-based
How it was run: (§1)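 For phospho-IRF3 read-out, TLR3 agonist Poly I:C added for the final 3 h. Cells lysed in RIPA buffer with protease/phosphatase inhibitors, lysates clarified at 16,000g, run on SDS-PAGE and immunoblotted for TBK1, pIRF3 and GAPDH.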
Target sequence in this assay (P40337 whole entry, one chain of several): as the sequence (P40337 whole entry, looked up, one chain of several) above

[3] = target: T2, Serine/threonine-protein kinase TBK1 (Homo sapiens, UniProt Q9UHD2); assay: Binding affinity to human full length wild-type TBK1 expressed in mammalian expression system
T2 sequence (Q9UHD2 whole entry): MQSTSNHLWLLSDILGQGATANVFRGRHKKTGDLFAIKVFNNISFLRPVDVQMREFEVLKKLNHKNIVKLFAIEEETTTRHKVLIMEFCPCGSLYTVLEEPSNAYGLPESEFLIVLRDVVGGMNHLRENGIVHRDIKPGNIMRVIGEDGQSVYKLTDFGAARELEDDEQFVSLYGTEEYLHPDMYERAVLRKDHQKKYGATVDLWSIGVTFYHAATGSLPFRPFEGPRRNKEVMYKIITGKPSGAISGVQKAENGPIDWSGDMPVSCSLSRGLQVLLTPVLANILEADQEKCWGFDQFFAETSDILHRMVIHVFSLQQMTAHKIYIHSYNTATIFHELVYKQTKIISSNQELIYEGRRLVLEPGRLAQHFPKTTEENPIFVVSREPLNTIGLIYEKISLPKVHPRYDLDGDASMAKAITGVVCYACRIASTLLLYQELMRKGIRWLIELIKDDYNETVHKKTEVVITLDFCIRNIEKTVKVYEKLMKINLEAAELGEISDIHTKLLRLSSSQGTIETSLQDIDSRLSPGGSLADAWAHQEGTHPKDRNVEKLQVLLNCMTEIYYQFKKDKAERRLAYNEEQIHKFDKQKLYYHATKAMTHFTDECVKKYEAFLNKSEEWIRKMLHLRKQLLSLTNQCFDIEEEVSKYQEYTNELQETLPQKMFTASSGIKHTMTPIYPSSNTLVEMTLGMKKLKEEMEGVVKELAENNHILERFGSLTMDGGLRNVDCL

[4] = target: von Hippel-Lindau disease tumor suppressor/Elongin-C/Elongin-B/HIF1A (Homo sapiens, UniProt P40337+Q15369+Q15370+Q16665); assay: Inhibition of His-tagged VHL/elongin B/elongin C (unknown origin) interaction with HIF1alpha preincubated for 10 mins followed by fluorescin labelled HIF1alpha peptide addition measured after 2 hrs by fluorescence polarization assay; format: protein-complex assay
How it was run: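 VHL coexpressed and copurified with Elongin B and C (VCB). Compound preincubated 10 min with VHL in 50 mM Tris pH 7.5, 200 mM NaCl, 2 mM DTT, 1% DMSO. Polarization converted to percent binding against control wells; IC50 from four-parameter fit.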

[5] = target: T3, Serine/threonine-protein kinase TBK1 (Homo sapiens) (UniProt Q9UHD2); assay: Antagonist activity at TBK1 in human Panc02.13 cells assessed as decrease in Poly(I:C)-induced IRF3 phosphorylation preincubated for 16 hrs followed by Poly I:C addition measured after 3 hrs by Western blot method; format: cell-based
T3 sequence (whole entry): T2 sequence (Q9UHD2 whole entry)
How it was run: as §1, with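 “Panc02.13 cells grown in RPMI-1640 with 15% FBS and 10 units/mL human recombinant insulin, exposed to compound for 16 h. For” for “For”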

[6] = target: T1, von Hippel-Lindau disease tumor suppressor/Serine/threonine-protein kinase TBK1; assay: Induction of VHL-mediated TBK1 degradation in human Panc02.13 cells at 0.1 to 1 uM after 16 hrs by Western blot method; format: cell-based
How it was run: as §1, with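 “Panc02.13 cells grown in RPMI-1640 with 15% FBS and 10 units/mL human recombinant insulin, exposed to compound for 16 h. For” for “For”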
Target sequence in this assay (P40337 whole entry, looked up, one chain of several): as the sequence (P40337 whole entry, looked up, one chain of several) above

[7] = target: T1, von Hippel-Lindau disease tumor suppressor/Serine/threonine-protein kinase TBK1; assay: Induction of VHL-mediated TBK1 degradation in human A549 cells harboring K-Ras mutant at 100 nM after 16 hrs by Western blot method; format: cell-based
Target sequence in this assay (P40337 whole entry, looked up, one chain of several): as the sequence (P40337 whole entry, looked up, one chain of several) above

[8] = target: T1, von Hippel-Lindau disease tumor suppressor/Serine/threonine-protein kinase TBK1; assay: Induction of VHL-mediated TBK1 degradation in human Panc02.13 cells at 100 nM after 16 hrs by Western blot method; format: cell-based
How it was run: as §1, with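 “Panc02.13 cells grown in RPMI-1640 with 15% FBS and 10 units/mL human recombinant insulin, exposed to compound for 16 h. For” for “For”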
Target sequence in this assay (P40337 whole entry, looked up, one chain of several): as the sequence (P40337 whole entry, looked up, one chain of several) above

[9] = target: T1, von Hippel-Lindau disease tumor suppressor/Serine/threonine-protein kinase TBK1; assay: Induction of VHL-mediated TBK1 degradation in human H1792 cells harboring K-Ras mutant at 100 to 300 nM after 16 hrs by Western blot method; format: cell-based
Target sequence in this assay (P40337 whole entry, looked up, one chain of several): as the sequence (P40337 whole entry, looked up, one chain of several) above

[10] = test system: A549; assay: Antiproliferative activity against human A549 cells harboring K-Ras mutant at 10 uM after 72 hrs by CellTiter-Glo assay; format: functional, cell-based
How it was run: (§2)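 Lung cancer lines seeded at 5000 cells/well; after 24 h, compound added as 3-fold dilutions (10 μM top final concentration, 0.1% DMSO final). Incubated 72 h, then viability read by CellTiter-Glo luminescence.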

[11] = target: T1, von Hippel-Lindau disease tumor suppressor/Serine/threonine-protein kinase TBK1; assay: Induction of VHL-mediated TBK1 degradation in human Panc02.13 cells at 100 nM after 16 hrs in presence of (2S,4R)-1-((S)-2-acetamido-3,3-dimethylbutanoyl)-4-hydroxy-N-(4-(4-methylthiazol-5-yl)benzyl)pyrrolidine-2-carboxamide by Western blot method; format: cell-based
How it was run: as §1, with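 “Panc02.13 cells grown in RPMI-1640 with 15% FBS and 10 units/mL human recombinant insulin, exposed to compound for 16 h. For” for “For”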
Target sequence in this assay (P40337 whole entry, looked up, one chain of several): as the sequence (P40337 whole entry, looked up, one chain of several) above

[12] = target: T1, von Hippel-Lindau disease tumor suppressor/Serine/threonine-protein kinase TBK1; assay: Induction of VHL-mediated TBK1 degradation in human H2110 cells harboring wild-type K-Ras at 100 to 300 nM after 16 hrs by Western blot method; format: cell-based
[13] = target: von Hippel-Lindau disease tumor suppressor/Inhibitor of nuclear factor kappa-B kinase subunit epsilon (Homo sapiens) (UniProt Q14164+P40337); assay: Induction of VHL-mediated IKKepsilon degradation in human Panc02.13 cells up to 3 uM after 16 hrs by Western blot method; format: cell-based
[14] = target: T1, von Hippel-Lindau disease tumor suppressor/Serine/threonine-protein kinase TBK1; assay: Induction of VHL-mediated TBK1 degradation in human Panc02.13 cells at 100 nM after 16 hrs in presence of proteosome inhibitor carfilzomib by Western blot method; format: cell-based
How it was run: as §1, with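 “Panc02.13 cells grown in RPMI-1640 with 15% FBS and 10 units/mL human recombinant insulin, exposed to compound for 16 h. For” for “For”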

[15] = target: T1, von Hippel-Lindau disease tumor suppressor/Serine/threonine-protein kinase TBK1; assay: Induction of VHL-mediated TBK1 degradation in human Panc02.13 cells after 16 hrs by Western blot method relative to control; format: cell-based
How it was run: as §1, with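 “Panc02.13 cells grown in RPMI-1640 with 15% FBS and 10 units/mL human recombinant insulin, exposed to compound for 16 h. For” for “For”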

[16] = target: T1, von Hippel-Lindau disease tumor suppressor/Serine/threonine-protein kinase TBK1; assay: Induction of VHL-mediated TBK1 degradation in human Panc02.13 cells assessed as decrease in Poly(I:C)-induced in IRF3 phosphorylation at 100 nM preincubated for 16 hrs followed by Poly I:C addition measured after 3 hrs by Western blot method; format: cell-based
How it was run: as §1, with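 “Panc02.13 cells grown in RPMI-1640 with 15% FBS and 10 units/mL human recombinant insulin, exposed to compound for 16 h. For” for “For”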

[17] = test system: HCC827; assay: Antiproliferative activity against human HCC827 cells harboring wild-type K-Ras at 10 uM after 72 hrs by CellTiter-Glo assay; format: functional, cell-based; how it was run: as §2
[18] = test system: NCI-H1792; assay: Antiproliferative activity against human NCI-H1792 cells harboring K-Ras mutant at 10 uM after 72 hrs by CellTiter-Glo assay; format: functional, cell-based; how it was run: as §2
[19] = target: T1, von Hippel-Lindau disease tumor suppressor/Serine/threonine-protein kinase TBK1; assay: Induction of VHL-mediated TBK1 degradation in human HCC827 cells harboring wild-type K-Ras at 100 to 300 nM after 16 hrs by Western blot method; format: cell-based
[20] = target: T1, von Hippel-Lindau disease tumor suppressor/Serine/threonine-protein kinase TBK1; assay: Induction of VHL-mediated TBK1 degradation in human H23 cells harboring K-Ras mutant at 100 to 300 nM after 16 hrs by Western blot method; format: cell-based
[21] = test system: NCI-H23; assay: Antiproliferative activity against human H23 cells harboring K-Ras mutant at 10 uM after 72 hrs by CellTiter-Glo assay; format: functional, cell-based; how it was run: as §2
[22] = species: Homo sapiens; assay: Antiproliferative activity against human NCI-H2110 cells harboring wild-type K-Ras at 10 uM after 72 hrs by CellTiter-Glo assay; format: functional, cell-based; how it was run: as §2

von Hippel-Lindau disease tumor suppressor/Elongin-C/Elongin-B/HIF1A, sequence (P40337 whole entry, looked up): as the sequence (P40337 whole entry, looked up, one chain of several) above
von Hippel-Lindau disease tumor suppressor/Elongin-C/Elongin-B/HIF1A, sequence (Q15369 whole entry, looked up): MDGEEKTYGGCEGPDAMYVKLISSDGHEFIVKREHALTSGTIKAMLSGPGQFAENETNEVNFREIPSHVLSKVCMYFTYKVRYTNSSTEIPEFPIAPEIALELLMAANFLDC
von Hippel-Lindau disease tumor suppressor/Elongin-C/Elongin-B/HIF1A, sequence (Q15370 whole entry, looked up): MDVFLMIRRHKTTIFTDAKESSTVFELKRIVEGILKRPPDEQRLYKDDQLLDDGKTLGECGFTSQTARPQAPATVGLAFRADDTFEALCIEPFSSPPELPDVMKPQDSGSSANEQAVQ
von Hippel-Lindau disease tumor suppressor/Elongin-C/Elongin-B/HIF1A, sequence (Q16665 whole entry, looked up): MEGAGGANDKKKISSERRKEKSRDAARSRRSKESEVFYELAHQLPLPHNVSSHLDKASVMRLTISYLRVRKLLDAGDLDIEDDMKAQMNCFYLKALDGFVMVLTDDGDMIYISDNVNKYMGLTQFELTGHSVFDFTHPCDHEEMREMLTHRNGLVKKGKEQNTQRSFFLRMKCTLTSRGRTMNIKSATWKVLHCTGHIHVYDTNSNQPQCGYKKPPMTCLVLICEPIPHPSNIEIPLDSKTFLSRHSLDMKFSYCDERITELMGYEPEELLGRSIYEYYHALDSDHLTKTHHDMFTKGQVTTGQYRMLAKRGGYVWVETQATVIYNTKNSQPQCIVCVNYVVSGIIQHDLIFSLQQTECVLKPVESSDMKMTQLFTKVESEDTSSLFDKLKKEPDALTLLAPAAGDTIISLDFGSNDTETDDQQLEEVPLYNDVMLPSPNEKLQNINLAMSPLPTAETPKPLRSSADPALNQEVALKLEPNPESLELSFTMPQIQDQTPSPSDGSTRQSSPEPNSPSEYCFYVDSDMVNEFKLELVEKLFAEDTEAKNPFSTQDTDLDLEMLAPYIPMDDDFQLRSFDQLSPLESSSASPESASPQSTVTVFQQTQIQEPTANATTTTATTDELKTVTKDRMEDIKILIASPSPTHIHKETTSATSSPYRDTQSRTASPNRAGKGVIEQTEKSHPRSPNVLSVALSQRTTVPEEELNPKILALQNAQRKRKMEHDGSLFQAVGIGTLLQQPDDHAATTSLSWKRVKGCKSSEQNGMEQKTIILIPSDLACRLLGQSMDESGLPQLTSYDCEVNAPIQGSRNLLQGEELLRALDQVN
von Hippel-Lindau disease tumor suppressor/Inhibitor of nuclear factor kappa-B kinase subunit epsilon (Homo sapiens), sequence (P40337 whole entry, looked up): as the sequence (P40337 whole entry, looked up, one chain of several) above
von Hippel-Lindau disease tumor suppressor/Inhibitor of nuclear factor kappa-B kinase subunit epsilon (Homo sapiens), sequence (Q14164 whole entry, looked up): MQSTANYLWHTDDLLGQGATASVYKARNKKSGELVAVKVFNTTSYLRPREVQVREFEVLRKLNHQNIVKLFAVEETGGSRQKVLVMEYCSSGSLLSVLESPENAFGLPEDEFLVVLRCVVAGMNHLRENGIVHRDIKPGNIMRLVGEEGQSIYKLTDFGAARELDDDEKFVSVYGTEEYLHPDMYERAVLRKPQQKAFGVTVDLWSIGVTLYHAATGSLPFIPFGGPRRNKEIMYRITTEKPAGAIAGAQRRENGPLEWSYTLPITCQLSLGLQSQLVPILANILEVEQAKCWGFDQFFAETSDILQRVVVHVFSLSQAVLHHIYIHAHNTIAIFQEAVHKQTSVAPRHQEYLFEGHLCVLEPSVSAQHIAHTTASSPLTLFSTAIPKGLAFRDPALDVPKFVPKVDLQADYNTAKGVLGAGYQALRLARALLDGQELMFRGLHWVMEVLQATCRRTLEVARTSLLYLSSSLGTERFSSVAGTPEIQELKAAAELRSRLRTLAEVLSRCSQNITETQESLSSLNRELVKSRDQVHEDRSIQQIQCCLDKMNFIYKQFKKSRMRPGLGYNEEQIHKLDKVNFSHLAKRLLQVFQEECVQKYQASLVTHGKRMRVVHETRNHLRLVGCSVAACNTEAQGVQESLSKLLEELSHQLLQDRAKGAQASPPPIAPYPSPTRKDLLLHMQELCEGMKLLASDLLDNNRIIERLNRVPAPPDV

With `CCOc1ccc(Nc2ncc(Br)c(NCCCN(C)C(=O)C3CCC3)n2)cc1` the Activity [1] was “inactive”, the DC50 [2] was over 1000 nM and the Kd [3] was 1.3 nM.
With `Cc1ncsc1-c1ccc(CNC(=O)[C@@H]2C[C@H](O)CN2C(=O)[C@@H](NC(=O)COCCCOCCCCOCCCOc2ccc(Nc3ncc(Br)c(NCCCN(C)C(=O)C4CCC4)n3)cc2)C(C)(C)C)cc1` the IC50 [4] was over 100000 nM, the inhibition [5] was “Active” and the Kd [3] was 5.9 nM. The Activity [6] was “inactive”.
With `Cc1ncsc1-c1ccc(CNC(=O)[C@@H]2C[C@@H](O)CN2C(=O)[C@@H](NC(=O)COCCCOCCCCOCCCOc2ccc(Nc3ncc(Br)c(NCCCN(C)C(=O)C4CCC4)n3)cc2)C(C)(C)C)cc1` the Activity [7] was “Active”, the Activity [8] was “Active” and the Activity [9] was “Active”. For the same compound, the Activity [10] was “inactive”, the Activity [11] was “inactive” and the Activity [12] was “Active”. For the same compound, the Activity [13] was “inactive”, the IC50 [4] was 4900 nM and the Activity [14] was “inactive”. For the same compound, the Emax [15] was 96%, the Activity [16] was “Active” and the Activity [17] was “inactive”. For the same compound, the DC50 [2] was 9 to 12 nM, the Activity [18] was “inactive” and the Activity [19] was “Active”. For the same compound, the Activity [20] was “Active”, the Activity [21] was “inactive” and the Activity [22] was “inactive”.

— ChEMBL document CHEMBL4219031, “Identification and Characterization of Von Hippel-Lindau-Recruiting Proteolysis Targeting Chimeras (PROTACs) of TANK-Binding Kinase 1” (J Med Chem, 2018)
